Source: ChEMBL document CHEMBL1938290, “Synthesis of 5-benzyl-2-phenylpyrazolo[1,5-a]pyrazin-4,6(5H,7H)-dione derivatives and discovery of an apoptosis inducer for H322 lung cancer cells” (Bioorg Med Chem Lett, 2012)
pIC50: −log10 of the molar value. Activity calls are given as the source filed them. No cut-off for these calls is given here.

Columns and labels:
A549 [1] = assay: Cytotoxicity against human A549 cells expressing wild type p53 at 20 uM after 24 hrs by SRB assay; format: functional, cell-based
Procedure, shortened: (§1)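 A549 (p53 wild-type) lung cancer cells exposed to compound at 20 or 40 µM for 24 or 48 h respectively. Growth/viability then measured by SRB staining with a spectrophotometric read-out, expressed as % of untreated control.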

A549 [2] = assay: Cytotoxicity against human A549 cells expressing wild type p53 at 40 uM after 48 hrs by SRB assay; format: functional, cell-based; procedure, shortened: as §1
NCI-H322 [3] = assay: Induction of apoptosis in human NCI-H322 cells assessed as nuclear granulation at 10 to 40 uM after 24 hrs by Hoechst 33258 staining-based fluorescent microscopy; format: functional, cell-based
Procedure, shortened: (§2)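 H322 cells cultured 24 h with compound or vehicle (0.1% DMSO), then stained with Hoechst 33258. Viewed by fluorescence microscopy at 400×, scoring condensed chromatin and nuclear granulation (blue fluorescence). Apoptotic cell ratio expressed vs control as mean ± SE, n = 3.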

[4] = (§3) Cytotoxicity against human NCI-H322 cells expressing p53 mutant after 24 hrs by SRB assay; format: functional, cell-based; conditions: NCI-H322, 24 h
Procedure, shortened: (§4)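 H322 cells exposed to 10, 20, 30 or 40 µM, alongside untreated control, for 24 h. SRB viability read by spectrophotometer. Mean ± SE, n = 3. IC50 taken from the dose–response at 24 h.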

NCI-H322 [5] = assay: as §3; format: functional, cell-based; procedure, shortened: as §4
NCI-H322 [6] = assay: Induction of apoptosis in human NCI-H322 cells assessed as chromatin condensation at 10 to 40 uM after 24 hrs by Hoechst 33258 staining-based fluorescent microscopy; format: functional, cell-based; procedure, shortened: as §2
HUVEC = assay: Cytotoxicity against HUVEC up to 40 uM by SRB assay; format: cell-based; conditions: human
NCI-H322 [7] = assay: Cytotoxicity against human NCI-H322 cells expressing p53 mutant at 20 uM after 24 hrs by SRB assay; format: functional, cell-based
Procedure, shortened: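 H322 (p53-mutant) cells treated at 20 µM or left untreated for 24 h. Viability measured by SRB assay and given as % of untreated control. Mean ± SE, n = 3, significance P < 0.05 vs control.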

[8] = Solubility of the compound; format: physicochemical

Row | Compound | Activity (A549 [1]) | Activity (A549 [2]) | also measured
1 | O=C1Cn2nc(-c3ccccc3)cc2C(=O)N1Cc1ccccc1 | inactive | inactive | –
2 | COc1cccc(CCN2C(=O)Cn3nc(-c4ccc(Cl)cc4)cc3C2=O)c1 | inactive | inactive | –
3 | COc1ccc(-c2cc3n(n2)CC(=O)N(CCc2ccccc2)C3=O)cc1 | inactive | inactive | Activity (NCI-H322 [3]): Active; pIC50 [4]: 4.55; Activity (NCI-H322 [5]): Dose-dependent effect; Activity (NCI-H322 [6]): Active; Activity (HUVEC): Non-toxic
4 | O=C1Cn2nc(-c3ccc(Cl)cc3)cc2C(=O)N1CCc1ccc(F)cc1 | inactive | inactive | –
5 | O=C1Cn2nc(-c3ccc(Cl)cc3)cc2C(=O)N1CCc1ccccc1 | inactive | inactive | –
6 | COc1ccc(-c2cc3n(n2)CC(=O)N(CCc2cccc(OC)c2)C3=O)cc1 | inactive | inactive | –
7 | O=C1Cn2nc(-c3ccc(Cl)cc3)cc2C(=O)N1Cc1ccccc1 | inactive | inactive | –
8 | COc1ccc(-c2cc3n(n2)CC(=O)N(Cc2ccccc2)C3=O)cc1 | inactive | inactive | Activity (NCI-H322 [7]): Active; solubility [8]: Insoluble
9 | COc1ccc(-c2cc3n(n2)CC(=O)N(CCc2ccc(F)cc2)C3=O)cc1 | inactive | inactive | –
10 | O=C1Cn2nc(-c3ccccc3)cc2C(=O)N1CCc1ccccc1 | inactive | inactive | –
11 | O=C1Cn2nc(-c3ccccc3)cc2C(=O)N1CCc1ccc(F)cc1 | inactive | inactive | –
12 | COc1cccc(CCN2C(=O)Cn3nc(-c4ccccc4)cc3C2=O)c1 | inactive | inactive | –
